Experimental data reported in ChEMBL document CHEMBL3351423, “2-Phenylaminonaphthoquinones and related compounds: synthesis, trypanocidal and cytotoxic activities” (Bioorg Med Chem, 2014).

Key:
Vero = experiment: Cytotoxicity against african green monkey Vero cells by MTT assay; type: cell-based; conditions: Chlorocebus sabaeus
How it was run: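 Vero cells in RPMI 1640 without phenol red, with compound added from DMSO (final below 0.25% v/v). Read by MTT (5 mg/mL) plus 0.22 mg/mL phenazine methosulfate for 4 h at 37 °C, formazan dissolved in 10% SDS/0.01 M HCl overnight, OD at 570 nm. IC50 from four-parameter nonlinear fit; at least three experiments, triplicate cultures.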

Trypanosoma cruzi [1] = experiment: Trypanocidal activity against epimastigote stage of Trypanosoma cruzi assessed as cell viability after 24 hrs by MTT assay
[2] = Antiproliferative activity against human PC3 cells after 72 hrs; type: functional, cell-based; conditions: PC-3, 72 h
How it was run: (§1)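 Cells grown in DMEM with 10% FCS, penicillin/streptomycin and 1 mM glutamine. Seeded at 3 × 10³ cells/well and allowed to attach for 24 h at 37 °C in 5% CO₂. Exposed continuously for 72 h to four serial dilutions (12.5 to 100 µM), in triplicate; final DMSO 0.1%, DMSO-only controls. Read by sulforhodamine B after TCA fixation, with doxorubicin as reference.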

MCF7 [3] = experiment: Antiproliferative activity against human MCF7 cells after 72 hrs; type: functional, cell-based; conditions: MCF7, 72 h; how it was run: as §1
MDA-MB-231 = experiment: Antiproliferative activity against human MDA-MB-231 cells after 72 hrs; type: functional, cell-based; conditions: MDA-MB-231, 72 h; how it was run: as §1
[4] = Antiproliferative activity against human dermal fibroblast cells after 72 hrs; type: cell-based; how it was run: as §1
MCF7 [5] = experiment: Selectivity index, ratio of IC50 for human dermal fibroblast cells to IC50 for human MCF7 cells; type: functional
How it was run: (§2)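 Selectivity index calculated as IC50 in non-tumoral dermal human fibroblasts divided by IC50 in the cancer line. Both IC50s come from a 72 h sulforhodamine B growth assay with four dilutions (12.5–100 µM) in triplicate.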

Fibroblast [6] = experiment: Selectivity index, ratio of IC50 for human dermal fibroblast cells to IC50 for human PC3 cells; type: functional; how it was run: as §2
Trypanosoma cruzi [7] = experiment: Trypanocidal activity against trypomastigote form of Trypanosoma cruzi infected in african green monkey Vero cells assessed as cell viability after 5 to 7 days by MTT assay; type: functional
[8] = Selectivity index, ratio of CC50 for african green monkey Vero cells to IC50 for epimastigote stage of Trypanosoma cruzi; type: functional
How it was run: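 Selectivity index taken as Vero IC50 divided by epimastigote IC50. Both values are from MTT viability assays, with Vero cells read at 37 °C and epimastigotes at 28 °C.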

Fibroblast [9] = experiment: Selectivity index, ratio of IC50 for human dermal fibroblast cells to IC50 for human MDA-MB-231 cells; type: functional; how it was run: as §2

Row | Structure (SMILES) | IC50 (Vero) [µM] | IC50 (Trypanosoma cruzi [1]) [µM] | IC50 [2] [µM] | IC50 (MCF7 [3]) [µM] | IC50 (MDA-MB-231) [µM] | IC50 [4] [µM] | Selectivity Index (MCF7 [5]) | Selectivity Index (Fibroblast [6]) | inhibition (INH) (Trypanosoma cruzi [7]) [%] | Selectivity Index [8] | Selectivity Index (Fibroblast [9])
1 | O=C1C=C(Nc2ccc(O)cc2)C(=O)c2ccccc21 | > 25 | > 25 |  |  |  |  |  |  |  |  | 
2 | COc1ccc(NC2=CC(=O)c3ccccc3C2=O)cc1 | > 25 | > 25 | 35.4 | > 100 | > 100 | 65.4 |  |  |  |  | 
3 | COc1ccc(OC)c(NC2=CC(=O)c3ccccc3C2=O)c1 | > 50 | 23.3 | 1.03 | 0.21 | 87.5 | > 100 | >480 | >97 |  |  | 
4 | COc1ccc(OC)c(NC2=C(Cl)C(=O)c3ccccc3C2=O)c1 | > 100 | > 100 |  |  |  |  |  |  |  |  | 
5 | O=C1C=C(Nc2ccc3ccccc3c2)C(=O)c2ccccc21 | 6.97 | 9.02 |  |  |  |  |  |  | 86.02 | 0.77 | 
6 | O=C1C(O)=C(c2ccccc2[N+](=O)[O-])C(=O)c2ccccc21 | > 100 | > 100 |  |  |  |  |  |  |  |  | 
7 | COc1ccccc1NC1=CC(=O)c2ccccc2C1=O | > 25 | 3.49 | > 100 | > 100 | > 100 | > 100 |  |  | 18.78 |  | 
8 | COc1cccc(NC2=CC(=O)c3ccccc3C2=O)c1 | > 25 | > 25 | > 100 | > 100 | > 100 | > 100 |  |  |  |  | 
9 | COc1ccc(NC2=CC(=O)c3ccccc3C2=O)cc1OC | > 25 | 25 | 10.4 | 22.2 | 10.2 | > 100 |  |  |  |  | 
10 | COc1ccc(NC2=CC(=O)c3ccccc3C2=O)c(OC)c1 | > 25 | > 25 | 60 | > 100 | > 100 | > 100 |  |  |  |  | 
11 | CCCCCCOc1ccc(NC2=CC(=O)c3ccccc3C2=O)cc1 | 27 | 1.72 | 27.9 | > 100 | > 100 | > 100 |  |  | 69.63 | 16 | 
12 | Cc1ccc(NC2=CC(=O)c3ccccc3C2=O)c(C)c1 | > 25 | > 25 |  |  |  |  |  |  |  |  | 
13 | CCCCCCOc1ccc(NC2=C(Cl)C(=O)c3ccccc3C2=O)cc1 | 196 | 6.04 | > 100 | > 100 | > 100 | > 100 |  |  | 46.3 | 32 | 
14 | O=C1C=C(Nc2cccc3ccccc23)C(=O)c2ccccc21 | > 25 | 15.9 |  |  |  |  |  |  | 59.67 |  | 
15 | COc1cccc2c3c([nH]c12)C(=O)c1ccccc1C3=O | 21.7 | 20.9 | > 100 | > 100 | > 100 | > 100 |  |  | 12.21 | 0.95 | 
16 | COc1ccc2c3c([nH]c2c1)C(=O)c1ccccc1C3=O | > 25 | > 25 |  |  |  |  |  |  |  |  | 

Row | Structure (SMILES) | IC50 (Vero) [µM] | IC50 (Trypanosoma cruzi [1]) [µM] | IC50 [2] [µM] | IC50 (MCF7 [3]) [µM] | IC50 (MDA-MB-231) [µM] | IC50 [4] [µM] | Selectivity Index (MCF7 [5]) | Selectivity Index (Fibroblast [6]) | inhibition (INH) (Trypanosoma cruzi [7]) [%] | Selectivity Index [8] | Selectivity Index (Fibroblast [9])
17 | COc1ccc2[nH]c3c(c2c1)C(=O)c1ccccc1C3=O | > 50 | > 50 | > 100 | > 100 | > 100 | > 100 |  |  |  |  | 
18 | COc1ccc(OC)c2c3c([nH]c12)C(=O)c1ccccc1C3=O | > 100 | > 100 |  |  |  |  |  |  |  |  | 
19 | CCCCCCOc1ccc2[nH]c3c(c2c1)C(=O)c1ccccc1C3=O | > 100 | > 100 |  |  |  |  |  |  |  |  | 
20 | COc1cc2c(cc1OC)C(=O)c1c([nH]c3cc(OC)c(OC)cc13)C2=O | > 100 | > 100 |  |  |  |  |  |  |  |  | 
21 | COc1ccc2c(c1)c1c(n2C)C(=O)c2ccccc2C1=O | > 25 | > 25 | > 100 | > 100 | > 100 | > 100 |  |  |  |  | 
22 | COc1cc2c3c(n(C)c2cc1OC)C(=O)c1ccccc1C3=O | > 100 | > 100 | > 100 | > 100 | > 100 | > 100 |  |  |  |  | 
23 | COc1ccc(OC)c(NC2=CC(=O)c3ncccc3C2=O)c1 | 15.4 | 2.45 | 0.53 | 0.12 | 8.8 | 22.5 | 188 | 42 | 32.62 | 6.3 | 
24 | O=C1C(Cl)=C(Nc2cccnc2)C(=O)c2ccccc21 | > 100 | > 100 |  |  |  |  |  |  |  |  | 
25 | Cc1cnc2c(c1)C(=O)C=C(Nc1ccccc1)C2=O | 16.2 | 5.79 |  |  |  |  |  |  | 58.2 | 2.7 | 
26 | COc1ccc(OC)c(NC2=CC(=O)C3=C(OC(C)(C)C3)C2=O)c1 | 15.5 | 12.3 |  |  |  |  |  |  | 7.5 | 1.3 | 
27 | Cn1ncc2c1C(=O)C1=C(CC(C)(C)O1)C2=O | 13.4 | 2.53 |  |  |  |  |  |  | 38.57 | 5.3 | 
28 | COc1cc2c(cc1OC)C(=O)C(c1cc(OC)c(OC)cc1[N+](=O)[O-])=C(O)C2=O | > 100 | > 100 |  |  |  |  |  |  |  |  | 
29 | O=C1C=C(Nc2ccccc2)C(=O)c2ccccc21 | > 10 | > 25 |  |  |  |  |  |  |  |  | 
30 | O=C1c2ccccc2C(=O)c2c1[nH]c1ccccc21 [BENZOCARBAZOLEDIONE] | > 10 | > 10 |  |  |  |  |  |  |  |  | 
31 | COc1cccc2c1C(=O)c1c(O)c3c(c(O)c1C2=O)C[C@@](O)(C(=O)CO)C[C@@H]3O[C@H]1C[C@H](N)[C@H](O)[C@H](C)O1 [DOXORUBICIN] |  |  | 0.54 | 0.32 | 0.31 | 7.86 | 25 | 15 |  |  | 25
32 | CC1CS(=O)(=O)CCN1/N=C/c1ccc([N+](=O)[O-])o1 (stereo not given) [NIFURTIMOX] | 411 | 21.1 |  |  |  |  |  |  | 42.62 | 20 | 
